A word on the GI50: it is the concentration giving 50% growth inhibition. Lower therefore signals greater sensitivity of the cells.

GI50, Activity and TGI data for 14 molecules are collected here from ChEMBL document CHEMBL3259813, “Design, synthesis and in vitro and in vivo antitumour activity of 3-benzylideneindolin-2-one derivatives, a novel class of small-molecule inhibitors of the MDM2-p53 interaction” (Eur J Med Chem, 2014).

Data set [1] has as its system MCF7. In words: Antiproliferative activity against human MCF7 cells after 48 hrs by MTT assay. The following applies: MCF7, 48 h. A general note: Tetrazolium assays rely on reduction of a dye to a coloured formazan, in cell work by metabolically active cells.
Data set [2] relates to HCT-116. Kind of data set: Antiproliferative activity against p53-deficient human HCT116 cells after 48 hrs by MTT assay. The note with it: HCT-116, 48 h.
Data set [3] deals with HCT-116. Kind of data set: Antiproliferative activity against human HCT116 cells expressing wild type p53 after 48 hrs by MTT assay. The note with it: HCT-116, 48 h.
The test system of data set [4] is A549. Kind of data set: Antiproliferative activity against human A549 cells after 48 hrs by MTT assay. The following applies: A549, 48 h.
Data set [5] has as its system HCT-116. In words: […] in human HCT116 cells assessed as accumulation at G1 phase at 50 uM after 48 hrs by propidium iodide staining-based flow cytometry (reference value: 62.5%). The data set is classed as functional. A digest of the protocol: (§1)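 HCT116 (wild-type p53) seeded at 2×10^5 cells/well, cultured 48 h, then treated with compound for 48 h. Washed in cold PBS, fixed overnight in 70% ice-cold ethanol, RNase A (100 µg/ml) 30 min at room temperature, stained with propidium iodide (50 µg/mL final). Cell cycle distribution by flow cytometry.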

The test system of data set [6] is HCT-116. Kind of data set: […] in human HCT116 cells assessed as accumulation at S phase at 50 uM after 48 hrs by propidium iodide staining-based flow cytometry (reference value: 24.8%). The data set is classed as functional. In outline:
as §1

Data set [7] relates to HCT-116. In words: Induction of apoptosis in human HCT116 cells after 48 hrs by propidium iodide staining-based flow cytometry. The data set is classed as functional, cell-based. In outline: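 HCT116 cells seeded at 2×10^5/well, grown 48 h, then exposed to compound for 48 h. Cells fixed overnight in 70% ice-cold ethanol, treated with RNase A (100 µg/ml, 30 min, room temperature), stained with propidium iodide (50 µg/mL final). Analysed by flow cytometry.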
On the technique in general: In flow cytometry, cells or beads pass a laser one at a time.

In data set [8] the test system is Mus musculus. Kind of data set: Toxicity in BALB/c mouse assessed as death at 1000 mg/kg, ip after 24 hrs. Set-up: dose 1000 mg/kg, route intraperitoneal. Type of data set: organism-based. The following applies: in vivo. A digest of the protocol: (§2)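 BALB/c mice randomised into two groups of 10; single intraperitoneal dose of 500 or 1000 mg/kg in 10% DMSO. Animals monitored for death and visible signs of toxicity over 8 days.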

Data set [9] has as its system HCT-116. In words: Induction of MDM2 expression in human HCT116 cells after 48 hrs by Western blotting analysis. Type of data set: functional, cell-based. A digest of the protocol:
(§3)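 p53 wild-type HCT116 cells exposed to a range of concentrations for 48 h, lysed in Tris/NaCl/Triton X-100 buffer with protease inhibitors. Protein assayed by Bio-Rad method, separated by SDS-PAGE, transferred to PVDF, blocked in 5% non-fat milk. Primary antibody 2 h at room temperature, peroxidase secondary, ECL detection; beta-actin as loading control.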

The subject of data set [10] is CT26. In words: Antitumor activity against mouse CT26 cells allografted in ip dosed BALB/c mouse assessed as tumor growth inhibition administered qd for 10 days. Type of data set: functional, organism-based. A digest of the protocol:
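CT26 cell suspension implanted s.c. in right axilla of BALB/c mice; randomised 10/group. Dosing i.p. once daily for 10 days, starting 24 h after implantation; vehicle and blank control groups. Mice sacrificed 24 h after last dose, tumours excised and weighed; inhibition = (A–B)/A×100%, A and B mean tumour weights of control and treated groups.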

In data set [11] the test system is HCT-116. Kind of data set: Induction of p53 expression in human HCT116 cells after 48 hrs by Western blotting analysis. The data set is classed as functional, cell-based. In outline:
as §3
A general note: In western blotting, separated proteins are transferred to a membrane and probed.

Data set [12] has as its system Mus musculus. Kind of data set: Toxicity in BALB/c mouse allografted with mouse CT26 cells assessed as body weight at 100 mg/kg, ip qd administered for 10 days (reference value: 19.45 gm). The data set is classed as organism-based. More on the design: dose 100 mg/kg, route intraperitoneal. The following applies: in vivo, 240 h.
Data set [13] concerns Mus musculus. In words: Toxicity in BALB/c mouse assessed as visible side effect at 500 mg/kg, ip up to 8 days. Set-up: dose 500 mg/kg, route intraperitoneal. The note with it: in vivo, 192 h. Type of data set: organism-based. In outline: as §2
Data set [14] deals with Mus musculus. Kind of data set: Toxicity in BALB/c mouse allografted with mouse CT26 cells assessed as body weight at 50 mg/kg, ip qd administered for 10 days (reference value: 19.45 gm). The data set is classed as organism-based. More on the design: dose 50 mg/kg, route intraperitoneal. The following applies: in vivo, 240 h.
In data set [15] the test system is Mus musculus. In words: Toxicity in BALB/c mouse assessed as death at 500 mg/kg, ip up to 8 days. The data set is classed as organism-based. Set-up: dose 500 mg/kg, route intraperitoneal. The note with it: in vivo, 192 h. In outline: as §2
The test system of data set [16] is HCT-116. Kind of data set: Induction of p21 expression in human HCT116 cells after 48 hrs by Western blotting analysis. The data set is classed as functional, cell-based. A digest of the protocol: as §3

On to `CC(C)Oc1ccc(/C=C2/C(=O)Nc3ccc(Cl)cc32)c(OC(C)C)c1`, for which the 50% growth inhibitory concentration (GI50) was 55.7 µM in data set [1], 37.7 µM in [2], 29.7 µM in [3] and 42.6 µM in [4].

As for `COc1cccc(/C=C2/C(=O)Nc3cc(Cl)ccc32)c1-c1ccc(C#N)cc1`, the GI50 was > 100 µM in data set [1], 110 µM in data set [2], 48.3 µM in data set [3] and 81.6 µM in data set [4].

On to `COc1ccc(/C=C2/C(=O)Nc3ccc(Cl)cc32)c(Br)c1`, for which the concentration for 50% growth inhibition (GI50) was > 100 µM in [1], 115 µM in data set [2], 53.4 µM in [3] and > 100 µM in data set [4].

As for `COc1ccc(/C=C2/C(=O)Nc3ccc(F)cc32)c(-c2ccc(Cl)cc2)c1`, the GI50 was > 100 µM in [1], 27.3 µM in data set [2], 15.3 µM in data set [3] and 58.8 µM in data set [4].

As to `CC(C)Oc1ccc(/C=C2/C(=O)Nc3cc(Cl)ccc32)c(OC(C)C)c1`, the GI50 is 42.9 µM in data set [1], 42 µM in [2], 23.4 µM in data set [3] and 30.4 µM in data set [4].

On to `CCCOc1ccc(/C=C2/C(=O)Nc3ccc(Cl)cc32)c(OCCC)c1`, for which the GI50 is 58.4 µM in [1], 26.1 µM in data set [2], 21 µM in data set [3] and 30.2 µM in data set [4].

Take `COc1ccc(/C=C2/C(=O)Nc3cc(F)ccc32)c(-c2ccc(C#N)cc2)c1`: the GI50 is > 100 µM in data set [1], 109 µM in data set [2], 17.1 µM in data set [3] and > 100 µM in [4].

`COc1ccc(/C=C2/C(=O)Nc3ccc(Cl)cc32)c(-c2ccc(C#N)cc2)c1`: the 50% growth inhibitory concentration (GI50) in data set [1] was > 100 µM; in data set [2], 124 µM; in data set [3], 27.1 µM; in data set [4], > 100 µM.

`COc1ccc(/C=C2/C(=O)Nc3ccc(Cl)cc32)c(OC)c1`: the GI50 in data set [1] was > 100 µM; in data set [2], 126 µM; in [3], 49.2 µM; in data set [4] it was > 100 µM.

In the case of `COc1ccc(/C=C2/C(=O)Nc3ccc(Cl)cc32)c(-c2ccc(Cl)cc2)c1`, the GI50 in data set [1] is > 100 µM; in [2], 135 µM; in [3], 32.2 µM; in data set [4], 86.7 µM.

As to `COc1ccc(C2=N[C@@H](c3ccc(Cl)cc3)[C@@H](c3ccc(Cl)cc3)N2C(=O)N2CCNC(=O)C2)c(OC(C)C)c1` [NUTLIN-3], the 50% growth inhibitory concentration (GI50) was 48.7 µM in data set [1], 55.7 µM in data set [2], 32.1 µM in [3] and 47.6 µM in [4]. Further, the Activity was 53% in [5], 8.7% in [6] and “Dose-dependent effect” in data set [7].

For the molecule `COc1ccc(/C=C2/C(=O)Nc3ccccc32)c(OC)c1`, the GI50 in data set [1] was 54.1 µM; in data set [2], 28.1 µM; in [3], 13.4 µM; in [4] it was 52.5 µM. In addition, the Activity result in data set [8] is “Toxic”; in data set [9] it was “Dose-dependent effect”; in [11], “Dose-dependent effect”; in data set [12], 18.91 g; in [13], “Non-toxic”; in [14] it was 18.95 g. In addition, the Activity result is “Dose-dependent effect” in data set [7], “Non-toxic” in data set [15] and “Dose-dependent effect” in data set [16]. For the same molecule, the TGI entry in [10] is “Dose-dependent effect”.

In the case of `COc1ccc(/C=C2/C(=O)Nc3cc(F)ccc32)c(OC)c1`, the GI50 in data set [1] was 88.4 µM; in data set [2], 65.5 µM; in data set [3], 26.9 µM; in data set [4], > 100 µM.

Regarding `CCCOc1ccc(/C=C2/C(=O)Nc3ccccc32)c(OCCC)c1`, the 50% growth inhibitory concentration (GI50) amounted to 54 µM in data set [1], 21.3 µM in data set [2], 14.4 µM in [3] and 42.4 µM in [4].
